Experimental data of several laboratories.
Observed: cell growth or viability

`C=CC(=O)NC1CCN(c2ncc3ncnc(Nc4ccc(Oc5ccc6c(c5)ncn6C)c(C)c4)c3n2)CC1` gave an EC50 of 74.4 nM (Daoy).
The GI50 of `Cc1c(C(=O)O)ccc2c3n(nc12)[C@@H]1[C@H](C3)N(CC2CC2)[C@@]2(C(=O)Nc3cc(Cl)ccc32)[C@H]1c1cccc(Cl)c1F` is reported as 27 nM (UACC-812; resazurin).
`CO[C@]12C[C@@H](COC(=O)c3cncc(Br)c3)CN(C)[C@@H]1Cc1cn(C)c3cccc2c13` gave an IC50 of 12200 nM (SUNE1; MTT; 48 h).
`CC(C)c1ccccc1[C@@H]1CCCN1C1CC2(CCN(c3ccc(C(=O)NS(=O)(=O)c4ccc(NC[C@H]5CC[C@](C)(O)CC5)c([N+](=O)[O-])c4)c(Oc4cnc5[nH]ccc5c4)c3)CC2)C1` gave an IC50 of 2.6 nM (OCI-Ly10; ATP luminescence; 48 h).
With `O=C(Nc1cnn2ccc(N3CCC[C@@H]3c3cc(F)ccc3F)nc12)N1CC[C@H](O)C1` the IC50 was 10 nM (KM12; ATP luminescence; 72 h).
With `CC1(C)CCC(CN2CCN(c3ccc(C(=O)NS(=O)(=O)c4ccc(NCC5CCOCC5)c([N+](=O)[O-])c4)c(Oc4cnc5[nH]ccc5c4)c3)CC2)=C(c2ccc(Cl)cc2)C1` the IC50 was 19 nM (OCI-Ly10; ATP luminescence; 48 h).
For `COc1cc2nc(N3CCN(C(=O)c4ccco4)CC3)nc(N)c2cc1OC`, the IC50 was 27400 nM (SUNE1; MTT; 48 h).
`O=C(NO)c1ccc(CNc2nc3cccc(-c4ccc5c(c4)OCO5)n3n2)cc1` gave a GI50 of 560 nM (KM12; SRB).
